Measurements reported in ChEMBL document CHEMBL2057127, “Design, synthesis, modeling, biological evaluation and photoaffinity labeling studies of novel series of photoreactive benzamide probes for histone deacetylase 2” (Bioorg Med Chem Lett, 2012).
The source made the active and inactive calls. The calls are words filed in the database; no cut-off is given here.

What was measured:
Histone deacetylase 2 [1] = molecular target: T1, Histone deacetylase 2 (Homo sapiens, UniProt Q92769); assay: Binding affinity to His-tagged human HDAC2 assessed as decrease in biotinylation of HDAC2 at 25 uM preincubated for 24 hrs measured after 1 hr by Western blot analysis in presence of five-fold molar excess of Trichostatin A
T1 sequence (Q92769 whole entry): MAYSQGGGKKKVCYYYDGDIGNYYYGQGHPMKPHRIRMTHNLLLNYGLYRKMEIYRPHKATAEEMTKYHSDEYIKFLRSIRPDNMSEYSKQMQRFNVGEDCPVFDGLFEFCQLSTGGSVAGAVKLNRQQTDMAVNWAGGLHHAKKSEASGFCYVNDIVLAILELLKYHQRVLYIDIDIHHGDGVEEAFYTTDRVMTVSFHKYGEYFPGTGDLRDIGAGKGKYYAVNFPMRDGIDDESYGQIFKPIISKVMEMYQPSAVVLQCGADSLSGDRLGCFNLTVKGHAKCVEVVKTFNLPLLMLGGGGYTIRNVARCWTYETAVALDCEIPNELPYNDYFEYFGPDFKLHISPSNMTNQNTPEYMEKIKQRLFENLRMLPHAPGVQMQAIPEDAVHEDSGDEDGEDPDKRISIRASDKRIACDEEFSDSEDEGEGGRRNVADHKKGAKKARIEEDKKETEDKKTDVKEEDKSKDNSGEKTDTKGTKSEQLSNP

[2] = molecular target: Histone deacetylase 3 (Homo sapiens) (UniProt O15379); assay: Inhibition of human recombinant HDAC3 using Boc-L-Lys (Ac)-AMC as substrate at 10 uM by spectrofluorometric analysis; settings: TDE = time-dependent effect
Sequence of Histone deacetylase 3 (Homo sapiens) (O15379 whole entry): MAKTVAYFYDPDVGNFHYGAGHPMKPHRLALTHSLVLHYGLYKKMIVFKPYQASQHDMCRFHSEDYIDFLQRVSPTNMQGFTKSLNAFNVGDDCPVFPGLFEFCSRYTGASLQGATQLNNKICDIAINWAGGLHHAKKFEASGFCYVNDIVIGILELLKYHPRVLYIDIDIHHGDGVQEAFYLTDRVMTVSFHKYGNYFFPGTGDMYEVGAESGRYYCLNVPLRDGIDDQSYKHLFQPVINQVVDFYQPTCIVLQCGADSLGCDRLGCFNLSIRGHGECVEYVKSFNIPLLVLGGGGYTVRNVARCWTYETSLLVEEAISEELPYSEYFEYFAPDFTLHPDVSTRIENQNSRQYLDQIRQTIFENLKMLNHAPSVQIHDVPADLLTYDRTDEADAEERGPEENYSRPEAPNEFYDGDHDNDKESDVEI

[3] = molecular target: T2, Histone deacetylase 8 (Homo sapiens) (UniProt Q9BY41); assay: Inhibition of human recombinant HDAC8 using BML-KI-178 as substrate at 10 uM by spectrofluorometric analysis; settings: TDE = time-dependent effect
T2 sequence (whole entry): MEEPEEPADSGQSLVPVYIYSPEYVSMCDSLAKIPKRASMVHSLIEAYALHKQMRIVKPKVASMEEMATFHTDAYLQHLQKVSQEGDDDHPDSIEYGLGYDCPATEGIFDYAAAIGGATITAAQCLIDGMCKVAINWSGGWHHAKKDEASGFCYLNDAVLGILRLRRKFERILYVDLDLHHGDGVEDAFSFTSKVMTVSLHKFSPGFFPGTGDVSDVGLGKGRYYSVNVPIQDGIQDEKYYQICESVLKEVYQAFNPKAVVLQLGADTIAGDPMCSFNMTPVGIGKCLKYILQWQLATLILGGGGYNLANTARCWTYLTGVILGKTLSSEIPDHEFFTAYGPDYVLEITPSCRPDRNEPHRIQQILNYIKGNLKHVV

Histone deacetylase 1 [4] = molecular target: T3, Histone deacetylase 1 (Homo sapiens, UniProt Q13547); assay: Inhibition of HDAC1 in human MDA-MB-231 cells assessed as inhibition of H4 deacetylation at 50 uM after 24 hrs by Western blot analysis; format: cell-based
T3 sequence (Q13547 whole entry): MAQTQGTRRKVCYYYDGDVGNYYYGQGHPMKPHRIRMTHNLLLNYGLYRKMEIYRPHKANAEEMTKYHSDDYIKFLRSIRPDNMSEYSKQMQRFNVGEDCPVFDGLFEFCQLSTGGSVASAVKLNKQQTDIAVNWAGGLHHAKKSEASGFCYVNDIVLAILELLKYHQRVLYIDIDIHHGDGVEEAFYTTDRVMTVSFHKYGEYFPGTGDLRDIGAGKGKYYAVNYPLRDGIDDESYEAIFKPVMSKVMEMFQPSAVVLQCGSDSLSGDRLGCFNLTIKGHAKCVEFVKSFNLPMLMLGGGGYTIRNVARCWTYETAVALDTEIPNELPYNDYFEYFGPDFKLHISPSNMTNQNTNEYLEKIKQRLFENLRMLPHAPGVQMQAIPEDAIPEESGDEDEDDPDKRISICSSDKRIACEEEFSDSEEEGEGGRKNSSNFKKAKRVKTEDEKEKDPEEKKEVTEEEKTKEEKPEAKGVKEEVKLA
Procedure, shortened: (§1)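 MDA-MB-231 cells grown to 90% confluence in DMEM/10% FBS and treated with probes (50 µM final) or DMSO for 24 h at 37 °C, 5% CO2. Cells lysed in RIPA buffer with protease/phosphatase inhibitors, 25 µg total protein run on SDS-PAGE. Western blot with anti-acetyl histone H4, GAPDH as loading control; three independent experiments.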

Histone deacetylase 2 [5] = molecular target: T1, Histone deacetylase 2; assay: Inhibition of HDAC2 in human MDA-MB-231 cells assessed as inhibition of H4 deacetylation at 50 uM after 24 hrs by Western blot analysis; format: cell-based; procedure, shortened: as §1
Histone deacetylase 1 [6] = molecular target: T3, Histone deacetylase 1; assay: Inhibition of human recombinant HDAC1 using Boc-L-Lys (Ac)-AMC as substrate preincubated with compound for 5 mins measured after 35 mins by spectrofluorometric analysis
Histone deacetylase 1 [7] = molecular target: T3, Histone deacetylase 1; assay: Inhibition of human recombinant HDAC1 using Boc-L-Lys (Ac)-AMC as substrate preincubated with compound for 3 hrs measured after 35 mins by spectrofluorometric analysis
Histone deacetylase 2 [8] = molecular target: T1, Histone deacetylase 2; assay: Inhibition of human recombinant HDAC2 using Boc-L-Lys (Ac)-AMC as substrate preincubated with compound for 5 mins measured after 35 mins by spectrofluorometric analysis
Histone deacetylase 2 [9] = molecular target: T1, Histone deacetylase 2; assay: Inhibition of human recombinant HDAC2 using Boc-L-Lys (Ac)-AMC as substrate preincubated with compound for 3 hrs measured after 35 mins by spectrofluorometric analysis
Histone deacetylase 2 [10] = molecular target: T1, Histone deacetylase 2; assay: Inhibition of human recombinant HDAC2 using Boc-L-Lys (Ac)-AMC as substrate preincubated with compound for 24 hrs measured after 35 mins by spectrofluorometric analysis

Row | Structure (SMILES) | Activity (Histone deacetylase 2 [1]) | inhibition [2] | inhibition [3] | inhibition (Histone deacetylase 1 [4]) | inhibition (Histone deacetylase 2 [5]) | IC50 (Histone deacetylase 1 [6]) [µM] | IC50 (Histone deacetylase 1 [7]) [µM] | IC50 (Histone deacetylase 2 [8]) [µM] | IC50 (Histone deacetylase 2 [9]) [µM] | IC50 (Histone deacetylase 2 [10]) [µM]
1 | Nc1ccc(-c2ccccc2)cc1NC(=O)c1ccccc1 |  | tde | tde |  |  | 0.41 | 0.052 | 1.2 | 0.35 | 0.14
2 | [N-]=[N+]=NCc1cc(N=[N+]=[N-])cc(C(=O)Nc2cc(-c3cccs3)ccc2N)c1 | Active | tde | tde | Active | Active | 5.6 | 1.4 |  |  | 
3 | [N-]=[N+]=Nc1cccc(COC(=O)NCc2ccc(C(=O)Nc3cc(-c4ccccc4)ccc3N)cc2)c1 |  | tde | tde | Active | Active | 3.8 | 0.78 | 3.8 | 1 | 0.32
4 | [N-]=[N+]=NCc1cc(COC(=O)NCc2ccc(C(=O)Nc3cc(-c4ccccc4)ccc3N)cc2)cc(N=[N+]=[N-])c1 | Active | tde | tde | Active | Active |  |  |  |  | 
5 | [N-]=[N+]=NCCOc1ccc(C(=O)Nc2cc(-c3cccs3)ccc2N)cc1N=[N+]=[N-] | Active | tde | tde | Active | Active | 18 | 3.8 | 17 | 6.6 | 
6 | Nc1ccc(-c2ccccc2)cc1NC(=O)c1ccc(CNC(=O)OCc2ccccc2)cc1 |  | tde | tde |  |  |  |  |  |  | 
7 | [N-]=[N+]=NCCOc1ccc(C(=O)Nc2cc(-c3ccccc3)ccc2N)cc1N=[N+]=[N-] | Active | tde | tde | Active | Active | 23 | 2.7 | 34 | 6.5 | 
8 | [N-]=[N+]=Nc1ccc(C(=O)Nc2cc(-c3cccs3)ccc2N)cc1 |  | tde | tde | Active | Active |  |  |  |  | 

Continued, in another order:

Row | Activity (Histone deacetylase 2 [1]) | inhibition [2] | inhibition [3] | inhibition (Histone deacetylase 1 [4]) | inhibition (Histone deacetylase 2 [5]) | IC50 (Histone deacetylase 1 [6]) [µM] | IC50 (Histone deacetylase 1 [7]) [µM] | IC50 (Histone deacetylase 2 [8]) [µM] | IC50 (Histone deacetylase 2 [9]) [µM] | Structure (SMILES) | IC50 (Histone deacetylase 2 [10]) [µM]
9 | Active | tde | tde |  |  |  |  |  |  | [N-]=[N+]=NCCC(=O)Nc1ccc(C(=O)Nc2cc(N=[N+]=[N-])ccc2N)cc1 | 
10 | Active | tde | tde | Active | Active |  |  |  |  | [N-]=[N+]=NCc1cc(COC(=O)NCc2ccc(C(=O)Nc3cc(-c4cccs4)ccc3N)cc2)cc(N=[N+]=[N-])c1 | 
11 | Active | tde | tde | Active | Active |  |  |  |  | [N-]=[N+]=NCc1cc(N=[N+]=[N-])cc(C(=O)Nc2cc(-c3ccccc3)ccc2N)c1 | 
12 |  | tde | tde | Active | Active |  |  |  |  | [N-]=[N+]=Nc1ccc(C(=O)Nc2cc(-c3ccccc3)ccc2N)cc1 | 
